Measurements taken from the EternaBench riboswitch data.

Test system: MS2 coat protein
Test: apparent Kd, MS2 coat protein; higher = weaker binding; RNA-MaP array; FMN 200 µM where present
Method in brief: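 Green signal from SNAP-549-labelled MS2 coat protein was normalised to red-channel RNA signal and to the median Fmax of control clusters. The protein was titrated from 0.7 or 1.5 nM, doubling to 3 µM, without and then with constant ligand, over designs transcribed by stalled E. coli RNA polymerase on Illumina sequencing-chip clusters, in 100 mM Tris-HCl pH 7.5, 80 mM KCl, 4 mM MgCl2, BSA, DTT, yeast tRNA and Tween-20. The apparent Kd is the median of filtered per-cluster binding-curve fits.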

[1] = designed as: OFF switch for flavin mononucleotide, no ligand
[2] = ligand present: flavin mononucleotide, designed as: OFF switch for flavin mononucleotide
[3] = designed as: ON switch for flavin mononucleotide, no ligand
[4] = ligand present: flavin mononucleotide, designed as: ON switch for flavin mononucleotide

| Sequence | apparent Kd [1] | apparent Kd [2] | apparent Kd [3] | apparent Kd [4] |
| --- | --- | --- | --- | --- |
| GACACGUGAGGAUAUACAUGAGGAUCACCCAUGUAAGUACACGUGGCUGUUCCUGCAUGUAGAAGGCACGCAUU | 22.8 nM | 17.2 nM |  |  |
| UUGGCUAAACCUCAGAGUACCACAUGAGGAUCACCCAUGUGGAGAAGGGACUUUGUACCGUUGAGUCAGGAUAUUCAUUGGGUA | 5.17 nM | 7.35 nM |  |  |
| GGAAUGAGGCAGGAUAUGGGAGGGAGGACCGGACCAGAAGGGUUGACAUGAGGAUCACCCAUGUAGAGAUCCUC | 1060 nM | 724 nM |  |  |
| GUAGCAUACCAAGGAUAUUCAGGGCUUGGAUAGACAUGAGGAUCACCCAUGUGGCGAAAGCCUAGGGAGAAGGUGGAAUGCUAC |  |  | 16.7 nM | 15.2 nM |
| CCCGAGUUAGGAUAUCGGACCGGUCCGCGCGGACUGGCAAUUGAGAAGGAACAUGAGGAUCACCCAUGUGAGUA | 25.5 nM | 52.3 nM |  |  |
| AGGCGGAAAGUCAGGAUAUCUUGACCAAAGGGUUGAGAGAAGGGACAUGAGGAUCACCCAUGUGGCGACCGCCA | 37.5 nM | 67.9 nM |  |  |
| AAGUAGAUCCGAGGAUAUACAUUGCGGAAACGCAACAUGAGGAUCACCCAUGUAGAAGGCGGAUCUACAGGUACUAAAGUACCA | 10 nM | 17 nM |  |  |
| UUUACAUGAGGAUCACCCAUGUUAAAAUAAUUAAUUAUAAGUGAGGAUAUAUAAAUUAUAAAAUUGUAGAAGGCACUGGGUAUC |  |  | 47.9 nM | 44.5 nM |
| GUCUUCCUAGGAUAUACAUGAGGAUCACCCAUGUACAGUUUCGUCUUGGGAUACUCGCGUAGAAGGAGGUGGAU | 31.9 nM | 23.4 nM |  |  |
| AACUAGCUAGGAUAUACAUGAGGAUCACCCAUGUAAAAAAAAAAAAAAAGAUAUAUAUGUAGAAGGAGCUAGUA | 33.7 nM | 44.9 nM |  |  |
| GCCAGUUGAGGAUAUGCAGGUGGGUGCCCUGAUCCUCUGUUACAUGAGGAUCACCCAUGUAGAAGGCAAUGUCA | 92.4 nM | 123 nM |  |  |
| AGUAACAGAGGAUAUACUGUUUUAUGUGUUUAUUGUUUUAAACAUGAGGAUCACCCAUGUAGAAGGCUGAAUAA | 30.9 nM | 26.9 nM |  |  |
| AGCAAAUCAGGAUAUGUACUGGACGACAUGAGGAUCACCCAUGUGAUUCAGUGCGCGAGAACAGAAGGGAUUCGCU | 17.4 nM | 42.8 nM |  |  |
| ACUAGAUGAGGAUAUGCAUGUUUUCGUGUUCUUCUAGAUUAACAUGAGGAUCACCCAUGUAGAAGGCGUCAUUU | 81 nM | 118 nM |  |  |
| UAAUAAUUAUGAGGAUAUAUACAACAUGAGGAUCACCCAUGUACCCAUGUAGUAGAAGGCAUAUUUUUAGUUAAUAACACAACU |  |  | 71.3 nM | 30 nM |
| AAUAUAGAGCUGGAAAUAAAACUCACAUGAGGAUCACCCAUGUAGGAUAUCAGCACGAUAAGUGCUGAGAAGGACAUCCAGCUC | 15.2 nM | 15.2 nM |  |  |
| CGAUGGCAUGUAGGAUAUCGAGCUCAAAGAGCUCGAGAAGGACAUGAGGAUCACCCAUGUCCUCACAGACAGUGAGGGCUAUCG | 22.3 nM | 54.7 nM |  |  |
| AAUAAACUCACAGGAUAUAGCAGAGGUCGCCUGAACUUACAGGCGACUAUGCUAGAAGGGUGACCACAUGAGGAUCACCCAUGU |  |  | 974 nM | 170 nM |
| UUAAUUUUACAAGGAUAUCUAUUGUUAUUUCGACUUACAUGAGGAUCACCCAUGUUAAUAUAUUUAGAGAAGGUGUAUUUUCAG |  |  | 99.4 nM | 52.4 nM |
| GGAGCACAUGAAUACAUGAGGAUCACCCAUGUCGAAUGAUAUGAGGAUAUGCAUCGGAAAACGAUGUAGAAGGCAUAGUGCUCC |  |  | 60 nM | 11.4 nM |
| ACCGCACAUGAGGAUCACCCAUGUCAGGAUAUACAAGAAAAUCAGGCUAAUGCCUGAAGUAGAAGGGACGAGGA | 22.4 nM | 14.2 nM |  |  |

| Sequence | apparent Kd [1] | apparent Kd [2] | apparent Kd [3] | apparent Kd [4] |
| --- | --- | --- | --- | --- |
| AAAACACAUGAGGAUCACCCAUGUGAGGAUAUGUCCAUGCUCGGCAAACCGGGCAUGGACAGAAGGCACAUAAA | 45 nM | 46.7 nM |  |  |
| GAUCAAAACACUCCUUACACUACAUGAGGAUCACCCAUGUAGCAGGAUAUCGUUGCUCCUCGCUGCGAGAAGGGCUACGGGCGG | 8.02 nM | 13.8 nM |  |  |
| UGUCGGAGCAGAGGAUAUUACAUGAGGAUCACCCAUGUAUGAACCAAUAGCUGGAAACAGCAAUGUAAGAAGGCUUCUCCGACA | 7.13 nM | 45.9 nM |  |  |
| GUGCAAUGAGGAUAUACGUUGGUGGGCAUCUGUGUGCUCCUACAUGAGGAUCACCCAUGUAGAAGGCAUGUCAC | 12.5 nM | 15.8 nM |  |  |
| UGUUGUAUUACAGGAUAUCUAUUAUUUUUGUUUAGAGAAGGGUAUUCACAUGAGGAUCACCCAUGUAUAUACGAGGAAGUUGUG |  |  | 53.5 nM | 61.8 nM |
| UCUUCACAUGAGGAUCACCCAUGUGAGGAUAUGGAUUCGCUGGCCGUAGCCAGUGGAUCCAGAAGGCGCAUGAU | 23.8 nM | 25 nM |  |  |
| UGAUCGAGAGAUCUUAGAUUCUGGUAGGAUAUACAUUAUAAAAGCUUUACAUGAGGAUCACCCAUGUAGAAGGACUAGAGUCUA |  | 7.92 nM |  |  |
| ACAGUAUAUGUAGGAUAUCAUUGGUUAGGUAGGUGAGAAGGGCAUAGUACAUGAGGAUCACCCAUGUGUUGGUCCUCGCAGAAA | 376 nM | 252 nM |  |  |
| AAAUUUAACGAAGGAUAUGCUUACAUGAGGAUCACCCAUGUGUGCCUUGUGUUGCUGAUUAGGUUGCAGAAGGUCGUAUACAUA | 124 nM | 684 nM |  |  |
| CACAUUUUAACAGGAUAUGUAUGGUUGCUUAUUAUUGCAAAUUCAAUUAUUACAGAAGGGUUAUACAUGAGGAUCACCCAUGUG |  |  | 26.5 nM | 16.8 nM |
| GGGUAGUGAGGAUAUCGUUGUUAGGAGGAGUAGGUAGGAGGCGAGAAGGCACAUGAGGAUCACCCAUGUAUGAA | 26.8 nM | 29 nM |  |  |
| AAAACAUACCGAGGAUAUUCAUUUAAUAAAUAAACAUGAGGAUCACCCAUGUGGCAAAAGCCUAGGGAGAAGGCGGAAUGCUAA |  |  | 33.4 nM | 26.5 nM |
| GAUGCACAUGAGAAGGCGAUCAUGAAACAUGAUCGAGGAUAUCAUGUAAACAUGAGGAUCACCCAUGUAUGGGUAAAGUGCAUC |  |  | 446 nM | 32 nM |
| GCGUGACGGUGCGCGAGUGGACGGAGAAGGCAGACAUGAGGAUCACCCAUGUGAGCCUGCUAUUCUGAGGAUAUCCGUUCGCAC | 32.5 nM | 150 nM |  |  |
| AACAGUACAGGAUAUACAUGAGGAUCACCCAUGUGAUAUUUAAGUGGCGUACCACAAAGUAGAAGGGUACUGGA | 21.9 nM | 85.6 nM |  |  |
| CCCUUUAGAGGAUAUACAUGAGGAUCACCCAUGUCUUGGGUCCGGCCUGAUCUGGUACGUAGAAGGCUGUUGGU | 187 nM | 158 nM |  |  |
| AAUUAAUUAAUUAAUUGCUGACAUACAUGAGGAUCACCCAUGUAGGAUAUCGUCAGGAAUACUGACGAGAAGGACAUAGUCAGC | 14.9 nM | 16.3 nM |  |  |
| CCCACGCAUGAGAAGGGACAGGCGUGCAAUUCGACAUGAGGAUCACCCAUGUCAGGAUAUCAGUUAAGGUGGGCAGAACCAAUG | 16.9 nM | 76.7 nM |  |  |
| AGUUAAUAUCGAGGAUAUGUCUAGACACAUGAGGAUCACCCAUGUAUGUGUAUAGAAGGCGAUAUUAACAGCAUGUUACAUGCG |  |  | 39 nM | 16.1 nM |
| UUUUAACAUGAGGAUCACCCAUGUGAGGAUAUCGAAAUUUAUAUUAAUAUUUUUAUAACGAGAAGGCACAUUUU | 70.1 nM | 75.2 nM |  |  |
| GUGCACAUUCGAGGAUAUCGGAGAGGACUCCUUCGAGAAGGCGAUUCGUGCCGUGUUAUUCUGGACAUGAGGAUCACCCAUGUG |  |  | 45 nM | 28.7 nM |
